SKN-1 block: suppressors of acrylamide-induced Pgst-4::GFP reporter in worms, primary screen, SKN-1 inhibitor project, whole organism, uHTS, GFP/RFP fluorescence ratio, strain VP596; AID 624304, 2012; C. elegans VP596 Pgst-4::GFP/RFP ratio, 24 h; 0.49% of 360,000 active; inhibition, % at 21.8 µM;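 active means interference check ratio from 0.5 to 1.5 plus GFP to RFP signal ratio inhibition reaching or exceeding a fixed threshold, cut at about 30% in these data, passing the limit was not always enough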
Rin1 Abl inh: inhibitors of Rin1-Abl protein binding, primary screen, biochemical, TR-FRET; inhibition, % at 7.35 µM; Tyrosine-protein kinase ABL1 (Homo sapiens) + Ras and Rab interactor 1 (Homo sapiens), …; 0.4% of 360,000 active; in the data active means inhibition above about 5%, passing the limit was not always enough
Rce1 inhib: yeast Rce1p protease inhibitors, primary screen, biochemical, fluorescence, cell-free homogeneous | yeast membranes, quenched prenylated peptide cleavage fluorescence | calls only | 0.27% of 290,000 active;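 active means fall in fluorescence gain of 50% or more versus controls, with final raw signal at or below 3038400; inconclusive means same 50% fall but final raw signal above 3038400; inactive means fall in fluorescence gain under 50%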;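 further: plate controls were neutral control wells for no effect and wells lacking membranes for full effect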
T cell HTS: modulators of CD8 T cell-vesicle binding, primary screen, mouse 2C CD8+ T cells, flow cytometry; 2C CD8+ T cell-vesicle binding; stronger effect = lower value; response (vesicle binding), % at 7 µM; 0.068% of 330,000 active;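 active means response, share of CD8 T cells binding vesicles, and their 90th percentile fluorescence all below set limits, cut at about 80% in these data, passing the limit was not always enough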;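 further: values below 100% mean blocked vesicle binding to the CD8+ T cells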
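Assay system: 2C TCR transgenic mouse naive CD8+ T cells, MACS-purified | Read-out: CD8+ gate FL2 mean fluorescence as % of same-row positive control | Signal: High-throughput flow cytometry with anti-B7-1 and anti-CD8 staining | Timing: Binding step 1.5 h, 37 °C, antibody labelling 20 min, ice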
Myeloid diff 2: induction of myeloid progenitor differentiation, primary screen, cell-based, flow cytometry, MLPCN library; calls only at 10 µM; AID 624256, 2012; 1% of 360,000 active; ER-HoxA9 myeloid progenitors, lysozyme-GFP differentiation;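 active means normalized GFP-positive differentiation at or above the plate's own cutoff, the solvent-only control mean plus 3 SD; inconclusive means no clear call, values can overlap the other calls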;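 further: cells exposed to compound for four days before flow analysis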
GRK2 inh: compounds blocking aptamer binding on GRK2 – biochemical, human GRK2, bead flow cytometry, HTS, primary screen | Beta-adrenergic receptor kinase 1 (Homo sapiens), P25098 | FAM-aptamer displacement from GRK2 | inhibition of aptamer binding, % at 10 µM | 0.59% of 330,000 active;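 active means inhibition of aptamer binding above 40%, roughly 3 SD of noise, on plates passing a quality check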;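 further: median bead fluorescence of bound FAM aptamer so fluorescent compounds give negative values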
* = called active by the depositor; i = inactive; u = inconclusive; x = no result shown; + = active, no number. Sampled rows, rich in hits. Any-hit rate of the full collection: about 2.6%.

SMILES	SKN-1 block	Rin1 Abl inh	Rce1 inhib	T cell HTS	Myeloid diff 2	GRK2 inh
COc1ccc(Cl)cc1Nc1nc(C)nc2c1oc1ccccc12	20.3	-0.6	+	205.3	i	0.0
CC1(C)Cc2nc3sc4c(OCc5ccccc5)ncnc4c3cc2CO1	10.4	2.0	i	482.6	i	1.0
Clc1cccc(CN2CCc3c([nH]c4ccccc34)C2)c1	6.5	-2.9	x	213.5	i	0.0
CN(C)CCNc1ncnc2c1sc1nc(-c3ccccc3)c3c(c12)CCCC3	16.2	1.3	i	244.5	+	0.0
CC(C)NC(=O)C1(C)CCN1C(=O)c1ccc(F)c(Cl)c1 (centres undefined)	29.0	-4.8	x	x	i	x
N#Cc1ccc(CSc2nnc(-c3ccccn3)n2-c2ccccc2)cc1	-5.1	1.6	i	160.6	i	2.0
O=C1CC2(CCN(C(=O)c3ccc(Br)cc3)CC2)Oc2ccccc21	-4.2	0.8	i	275.0	i	2.0
CCN(CC)C(=O)CSc1nc2ccccc2c(=O)n1OC(C)C	-14.2	3.0	i	469.9	+	1.0
COc1ccc([C@H]2CN(c3ccc(OC)cc3)C(=O)[C@@H]2CC(=O)Nc2ccc(Br)cc2)cc1	-4.3	-2.9	x	x	+	x
O=C(NNc1c(F)c(F)cc(F)c1F)C1CCN(S(=O)(=O)c2ccccc2F)CC1	-9.1	2.2	x	375.3	i	0.0
Oc1ccc(N=Nc2ccc3c(c2)OCCO3)c2ncccc12	-5.2	9.2*	i	357.5	x	5.0
COc1cccc(CN(CC(=O)NC2CCCC2)C(=O)CCC(=O)Nc2cc(C)on2)c1	0.7	-0.7	x	452.8	i	0.0
COc1ccc(S(=O)(=O)N2CCN(c3cnccn3)CC2)cc1OC	10.3	2.1	x	261.4	i	4.0
CCOc1ccc(N=C(C)c2ccccc2O)cc1	17.8	-3.1	i	0.0	+	0.0
Cc1ccc2nc(N3C(=O)C(O)=C(C(=O)c4ccco4)C3c3cccs3)sc2c1 (centres undefined)	1.8	2.8	i	246.5	i	3.0
CC1=NN(c2ccccc2)C(=O)/C1=C/N(C)C	-9.5	-2.7	i	131.4	i	1.0
OC(CN1CCN(C(c2ccccc2)c2ccccc2)CC1)c1ccc(Br)cc1 (centres undefined)	11.6	2.5	i	339.5	i	0.0
CC(C)Oc1ccc(Br)cc1/C=N\NC(N)=S	8.5	-1.1	i	224.0	+	5.0
CC(=O)Nc1ccc(N(C(=O)Cc2c[nH]c3ccccc23)C(C(=O)NC2CCCCC2)c2ccco2)cc1 (centres undefined)	9.8	2.0	i	312.2	i	2.0
O=[N+]([O-])c1ccc(Cl)c(/C=N/n2c(-c3ccncc3)n[nH]c2=S)c1	-4.0	0.6	i	500.4	+	0.0
CCCCn1nc2cc(C(=O)NCC34CC5CC(CC(C5)C3)C4)ccc2c1OCC	6.6	1.9	i	159.5	+	0.0
COc1cc2c(cc1NC(=O)c1cccnc1)CCCC2	37.8*	-0.8	i	211.6	i	2.0
CC(=O)NN1C(=O)/C(=C\c2ccc(Br)o2)SC1=S	6.0	1.2	i	208.5	i	27.0
NCCCn1c(C(=O)c2cc(Cl)c(N)c(Cl)c2)c2ccc(C(F)(F)F)cc2[n+]1[O-]	1.8	-7.8	+	203.4	i	0.0
CCOC(=O)c1ccc(Nc2ccc(C(C)=O)cc2)cc1	7.9	1.6	x	x	i	x
SMILES	SKN-1 block	Rin1 Abl inh	Rce1 inhib	T cell HTS	Myeloid diff 2	GRK2 inh
CCOc1cc(/C=C2\CCC/C(=C\c3cc(Cl)c(O)c(OCC)c3)C2=O)cc(Cl)c1O	2.5	-3.6	i	237.4	+	1.0
Cc1cccn2c(=O)c3cc(C(=O)NCCN4CCOCC4)n(C)c3nc12	6.2	-7.0	i	539.8	+	2.0
CCOc1cccc(-c2nn(-c3ccccc3)cc2/C=C(/C#N)C(=O)NCCCn2ccnc2)c1	19.4	-2.1	+	197.0	i	1.0
CC(C)Cc1ccc(CN2CCCC(NC(=O)CCN3CCCO3)C2)cc1 (centres undefined)	8.3	0.8	i	279.5	i	0.0
O=C(N/N=C/c1cccc2ccccc12)c1n[nH]c2c1CCCC2	-1.8	5.2	i	66.8	+	0.0
Cc1cc(-c2nnn(CCCOC(C)(C)C)c2C)ccc1-c1cn(CCCOC(C)(C)C)nn1	36.9*	-5.6	x	x	i	x
Cc1ccc(Nc2nc(-c3ccc(S(=O)(=O)N4CCOCC4)cc3)cs2)cc1Cl	7.2	-0.5	+	197.1	i	0.0
CSCCC(NS(=O)(=O)c1ccc2ccccc2c1)C(=O)OCC(=O)c1ccc(C(C)C)cc1 (centres undefined)	13.2	-2.3	i	678.1	+	1.0
O=C(O)C1Sc2[nH]c(=O)sc2C2c3cc(Cl)ccc3OC(=O)C12 (centres undefined)	-22.1	1.5	i	522.5	i	1.0
COc1ccc(N2CC(C(=O)Nc3ccncc3)CC2=O)cc1 (centres undefined)	21.9	0.6	i	158.1	i	0.0
CCOc1ccc(Nc2nc3c(C)cccc3cc2C#N)cc1	11.0	-2.4	i	185.2	+	0.0
CCOc1ccc2nc(NC(=O)c3ccc(OCC4CCCO4)cc3)sc2c1 (centres undefined)	10.9	-0.7	i	90.9	+	0.0
COC(=O)C1=CN(c2ccc(F)cc2)C(N)=C(C#N)C1c1ccccc1 (centres undefined)	0.4	x	x	x	i	x
O=C(CSc1ccsc1[N+](=O)[O-])N1CCN(c2ccc(Cl)cc2)CC1	5.2	2.4	i	250.8	+	2.0
COc1cccc(-c2cnc(C(O)c3cccc(C)c3C)[nH]2)c1 (centres undefined)	17.3	-0.7	x	x	i	x
CC1=NN(c2ccccc2)C(=O)/C1=C\C=C1/N(C)c2ccccc2C1(C)C	46.8*	-9.4	x	99.9	i	0.0
CN(CC(=O)Nc1ccccc1C(F)(F)F)C(=O)CC1OC(=O)c2ccccc21 (centres undefined)	2.0	-0.4	i	355.2	i	4.0
CCSc1ccc([C@@H]2[C@@H]3C(=O)N(C)C(=O)[C@@H]3[C@]3(C(=O)OC)CCCCN23)cc1OC	-7.5	0.1	x	0.0*	i	5.0
NC(=O)C1CCCN(C(=O)NC2CCCCC2)C1 (centres undefined)	40.0*	0.6	i	218.0	i	0.0
CCOc1ccc(CCNC(=O)COC(=O)Cn2cnc3ccccc3c2=O)cc1OCC	10.7	0.9	i	i	+	0.0
COc1cc2[nH]c(=S)nc(NCc3ccccn3)c2cc1OC	11.8	-2.3	x	x	+	x
Cc1cc(SCNC(=O)c2ccccc2)nc(C(C)C)n1	-5.8	1.1	i	322.6	i	0.0
S=c1[nH]nc(-c2cc(-c3ccccc3)n[nH]2)n1/N=C/c1c(Cl)cccc1Cl	4.0	0.5	i	215.3	+	0.0

Bioassay records deposited in PubChem BioAssay by several laboratories.
